Mdm2 MdmX PPI: human Mdm2/MdmX binding inhibition | O15151+Q00987 | inhibition, % at 8 µM | AID 485346 | actives 3% (n = 330,000) | SaOS-2 split-luciferase Mdm2/MdmX complementation, luminescence;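 active = inhibition of at least 50% at 8 µM in the primary screen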
Target sequence (O15151 whole entry, looked up): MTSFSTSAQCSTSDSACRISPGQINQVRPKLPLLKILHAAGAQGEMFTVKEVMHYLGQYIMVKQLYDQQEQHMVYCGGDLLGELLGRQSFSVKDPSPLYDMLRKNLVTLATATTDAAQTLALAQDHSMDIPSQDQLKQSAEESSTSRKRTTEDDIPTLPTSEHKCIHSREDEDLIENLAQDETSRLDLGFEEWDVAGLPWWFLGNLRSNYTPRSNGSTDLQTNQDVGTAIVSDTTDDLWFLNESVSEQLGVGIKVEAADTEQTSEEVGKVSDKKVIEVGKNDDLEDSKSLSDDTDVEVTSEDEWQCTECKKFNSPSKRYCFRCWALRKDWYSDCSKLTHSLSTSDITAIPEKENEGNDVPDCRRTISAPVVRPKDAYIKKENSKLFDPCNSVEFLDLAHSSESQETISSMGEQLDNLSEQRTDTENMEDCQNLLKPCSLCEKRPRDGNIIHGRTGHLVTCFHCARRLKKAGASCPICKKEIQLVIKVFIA
Target sequence (Q00987 whole entry, looked up): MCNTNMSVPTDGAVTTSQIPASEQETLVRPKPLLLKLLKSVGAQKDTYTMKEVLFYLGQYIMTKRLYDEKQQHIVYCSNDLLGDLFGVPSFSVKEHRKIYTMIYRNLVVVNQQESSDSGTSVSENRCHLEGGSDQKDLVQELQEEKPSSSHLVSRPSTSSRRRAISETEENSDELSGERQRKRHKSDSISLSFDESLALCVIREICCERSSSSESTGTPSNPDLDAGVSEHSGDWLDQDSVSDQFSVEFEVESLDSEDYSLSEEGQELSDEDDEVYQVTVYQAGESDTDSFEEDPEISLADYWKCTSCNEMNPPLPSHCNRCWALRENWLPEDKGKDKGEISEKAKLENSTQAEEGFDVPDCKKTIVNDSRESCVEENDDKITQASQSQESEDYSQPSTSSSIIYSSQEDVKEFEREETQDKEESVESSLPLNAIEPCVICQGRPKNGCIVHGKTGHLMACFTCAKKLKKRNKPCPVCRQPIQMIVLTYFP
aSyn UTR inh: 5' untranslated region of α-synuclein, MLPCN primary screen; alpha-synuclein 5'UTR reporter, inhibitor activity; AID 1813; actives 0.82% (n = 300,000); inhibition, % (tested at 7.5 µM); in the data active = inhibition above about 60%; inconclusive = no clear call, values can overlap the other calls;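 also: H4 neuroglioblastoma cells stably carrying SNCA 5'UTR luciferase fusion; 0% = DMSO wells and 100% = positive control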
T cruzi repl: T. cruzi replication inhibition; T. cruzi beta-gal in NIH3T3, luminescence, 90 h; inhibition, % (no concentration beside the values); actives 1.4% (n = 300,000);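 active = mean inhibition across valid replicates above about 55%, limit read from the data; inconclusive = mean below that limit but half or more replicates reach it; inactive = mean below it, under half of replicates reach it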;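 also: signal also drops with host cell toxicity which is not excluded here; 0% = plate median of DMSO wells and 100% = zero luminescence signal; higher percent means less beta-gal luminescence so fewer parasites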
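Material: NIH/3T3 host cells with β-galactosidase reporter T. cruzi; Input: 5,000 host fibroblasts per well; Medium: DMEM, 2% fetal bovine serum; Compound: 50 nL DMSO compound solution per well; Schedule: 3 h host attachment, then at least 90 h co-culture; Detection: luminescent β-galactosidase signal after 60 min lysis.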
CSC inhib: blocks cancer stem cells; inhibition, % at 7.5 µM; cancer stem cell-like cells viability, luminescence; actives 1.1% (n = 300,000); in the data active = inhibition above about 75%; inconclusive = no clear call, values can overlap the other calls; tested in HMLE shEcad cells
SKKanGAS inh: SKKanGAS growth inhibition. S. pyogenes SKKanGAS, kanamycin growth, BacTiter-Glo, 6 h. inhibition, % at 7.5 µM. actives 1.3% (n = 300,000). AID 1662;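 active = mean replicate score, as percent of positive control median, at least 50; inconclusive = mean below 50 but one replicate at or above 50; inactive = mean and every replicate below 50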;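 also: strain carries kanamycin resistance gene driven by streptokinase promoter and grows in 40 µg/ml kanamycin; loss of luminescence reflects streptokinase promoter inhibition or plain growth inhibition; 0% = median of DMSO wells and 100% = positive control at its reference dose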
Mdm2 MdmX conf: confirmation of human Mdm2/MdmX interaction inhibitors; inhibition, % at 8 µM; Mdm2-MdmX binding, luminescent assay; shares compounds with Mdm2 MdmX PPI; actives 55% (n = 10,000); in the data active = inhibition above about 40%
Full FLuc ctr: full-length luciferase inhibition in Mdm2/MdmX counter-screen | shares compounds with Mdm2 MdmX PPI | SaOS-2 full-length luciferase counterscreen, luminescence | inhibition, % at 8 µM | actives 77% (n = 6,200) | AID 504607;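 active = mean inhibition at 8 µM reaching about 37%, which flags the compound as non-specific, limit read from the data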;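 also: p53-null SaOS-2 cells with luciferase driven by a doxycycline-inducible promoter; compound on cells about two nights before reading with doxycycline added after day one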
Starred values were filed as active, the others as inactive; ? = inconclusive; / = no result given. Shown are actives, neighbours in structure and some others; about 5.4% of the full set was active somewhere.

SMILES	Mdm2 MdmX PPI	aSyn UTR inh	T cruzi repl	CSC inhib	SKKanGAS inh	Mdm2 MdmX conf	others
CCOC(=O)c1cc(C(=O)NNC(=O)c2cccc([N+](=O)[O-])c2)c(C)nc1C	13	/	/	/	/	/
COc1ccc(C(=O)Nc2ccc(NC(=O)c3ccccn3)cn2)cc1	-17	-35	-12	/	-5	/
COc1ccccc1-c1noc(-c2ccncc2)n1	-11	-74	-3	-1	-5	/
COc1ccc(C(=O)N2CCC(O)(c3ccc(Cl)cc3)CC2)cc1OC	9	-8	13	-5	0	/
Cc1ccc(-c2nc3ccccc3o2)cc1NC(=S)NC(=O)/C=C/c1ccco1	55*	-33	-26	-11	4	30
O=C(Nc1ccc(Cl)cc1)Nc1nnc(SCc2ccccc2)s1	-13	-55	-14	15	-4	/
Cc1ccc(N=Cc2c(O)n(-c3ccc4c(c3)OCO4)c(=O)c3ccccc23)cc1	69*	48	-7	22	2	42*	Full FLuc ctr=36*
Cc1ccc(C(=O)NC(=C(Cl)Cl)S(=O)(=O)c2ccc(Cl)cc2)cc1	35	-29	-17	-4	-2	/
CCc1ccccc1NC(=O)c1ccc(CN2CCC(Cc3ccccc3)CC2)cc1	51*	-21	43	21	-13	36	Full FLuc ctr=76*
FC(F)(F)c1cc(CCN2CCNC[C@@H]2Cc2ccccc2)cc(C(F)(F)F)c1	51*	-22	38	77*	8	20
COc1ccc(Cl)cc1C(=O)O/N=C(\N)c1ccccn1	39	-159	1	-8	-3	/
COC(=O)[C@]1(CC(C)C)N[C@H](c2ccc(-c3ccc(Cl)c(Cl)c3)cc2)[C@@H]2C(=O)N(C)C(=O)[C@@H]21	57*	33	17	36	21	28
COc1ccc(/C=C/C(=O)NC(=S)Nc2cc3oc4ccccc4c3cc2OC)cc1	90*	-20	-14	-9	-3	21
CN1CCN(c2ccc(S(=O)(=O)N3CCOCC3)cc2NC(=O)CC(C)(C)C)CC1	-5	/	/	8	/	/
CCC(=O)N1CCN=C1SCc1cccc(F)c1	16	6	2	12	-14	/
COc1ccc(OCc2cc(/C=N\NC(=O)c3ccccc3)ccc2OC)cc1	50	-53	4	-4	8	/
Cc1ccccc1S(=O)(=O)Cc1ccc(C(=O)N2CCN(c3cccc(C)c3C)CC2)o1	57*	101*	24	66	18	68*	Full FLuc ctr=50*
C=CC(=O)Nc1ccc(N(C)c2ccnc(Nc3ccc(N4CCN(C)CC4)cc3)n2)cc1	93*	/	/	/	/	63*	Full FLuc ctr=16
Cc1nc2sc3c(NCc4ccco4)ncnc3c2c2c1COC(C)(C)C2	63*	41	17	85*	5	46*	Full FLuc ctr=37*
COc1ccc(-c2cc(C(F)(F)F)nc(S(=O)(=O)CCCC(=O)Nc3cc(C)on3)n2)cc1OC	/	-3	48	/	21	/
CCc1ccc2nc(N=C(N)N)nc(C)c2c1	59*	48	31	17	-4	42*	Full FLuc ctr=82*
O=C(c1ccc([N+](=O)[O-])o1)N1CCN(Cc2ccccc2)CC1	3	-14	45	-14	13	/
O=c1cc(-c2ccccc2Cl)oc2c(NS(=O)(=O)c3cc(Cl)cc(Cl)c3O)ccc(O)c12	98*	16	-5	102*	109*	83*	Full FLuc ctr=43*
CC(C)(C)OC(=O)C[C@H]1C/C=C\C[C@@H](CC(=O)N(CCO)Cc2ccccc2)C(=O)N[C@H](Cc2c[nH]c3ccccc23)COC1=O	18	/	/	-25	/	/
COc1ccc(Oc2cn[nH]c2-c2ccc(O)cc2O)cc1	1	-3	10	-5	-1	/
SMILES	Mdm2 MdmX PPI	aSyn UTR inh	T cruzi repl	CSC inhib	SKKanGAS inh	Mdm2 MdmX conf	others
Cc1cc(C(=O)CCl)c(C)n1-c1c(C)n(C)n(-c2ccccc2)c1=O	51*	8	-41	18	-5	35
CCOc1ccc(Nc2cc3n(c(=O)n2)CCc2cc(OC)c(OC)cc2-3)cc1	51*	35	-5	-4	5	6
Cc1cc(NC(=O)COC(=O)c2oc3c(Cl)cccc3c2C)no1	11	-8	-9	1	-1	/
O=C(Nc1nc2ccccc2[nH]1)c1ccccc1	-66	54	9	23	38	/
O=C(c1ccc(NS(=O)(=O)c2ccc3[nH]c(=O)[nH]c3c2)cc1)N1CCN(c2ccccc2O)CC1	8	-1	-15	-4	6	/
Fc1ccccc1OCC1CCCN(Cc2nc(CC3CC3)no2)C1 (stereo unspecified)	-8	-22	2	0	11	/
CN(Cc1cn(-c2ccccc2)nc1-c1cc2ccccc2o1)C(=O)CCC(=O)O	-12	-16	45	-4	13	/
COc1ccccc1CNC(=O)CCCOc1cc(=O)n(C)c2ccccc12	59*	19	11	0	-8	34
Cc1ccn2c(Nc3ccccc3)c(-c3ccccn3)nc2c1	81*	54	62*	81*	76*	83*	Full FLuc ctr=21
COC(=O)N1C(=O)[C@@](Cc2ccccc2)(c2ccccc2)N1C(=O)OC	61*	-8	-25	22	-3	50*	Full FLuc ctr=57*
COc1ccc(-n2nc(C(=O)NCC(=O)NC3CCCCC3)c3ccccc3c2=O)cc1	-18	14	-10	-21	7	/
O=c1/c(=C/c2ccc(O)cc2)sc2nc3cc(Br)cnc3n12	58*	-8	-18	0	8	28	Full FLuc ctr=40*
CCN(Cc1ccccc1)C(=O)CS(=O)(=O)c1ccccc1	9	-13	0	-1	1	/
Cc1cccc(N(Cc2cc3ccc(C)cc3[nH]c2=O)S(=O)(=O)c2ccccc2)c1	0	8	12	29	11	/
Cc1ccc(NC(=O)NNC(=O)Cn2nc(-c3ccccc3)c(-c3ccccc3)c(C#N)c2=O)cc1	53*	-12	-3	18	4	57*	Full FLuc ctr=92*
COc1ccc(O)c(/C=N/NC(=O)c2cccc(N3CCCC3=O)c2)c1	55*	23	19	/	24	57*	Full FLuc ctr=56*
O=P(O)(O)c1cc(-c2ccccc2)oc1-c1ccccc1	-12	-10	-15	-4	0	/
Cc1ccc2ncccc2c1	2	/	/	-3	/	/
Cc1ccc(Nc2nc(N)nc(CN3CCN(Cc4ccc5c(c4)OCO5)CC3)n2)cc1Cl	34	12	8	9	11	/
O=C(CCl)N(c1ccccc1)c1c[nH]c2ccccc12	100*	30	14	59	-2	99*	Full FLuc ctr=52*
